In ChEMBL document CHEMBL3244180, “Synthesis of branched-chain apiosylpyrimidines and their inhibition of lymphocyte proliferation” (1978):
Activity calls are given as the source filed them. The calls are words filed in the database; no cut-off is given here.

Columns and labels:
[1] = Immunosuppressive activity against PHA-stimulated proliferation in rat T-lymphocytes assessed as cell viability at 1 uM […] by [3H]thymidine incorporation method relative to control; assay type: functional; conditions: read-out: Activity
[2] = Immunosuppressive activity against PHA-stimulated proliferation in rat T-lymphocytes assessed as cell viability at 100 uM after 6 days by [3H]thymidine incorporation method relative to control; assay type: functional; conditions: read-out: Activity
How it was run: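 Rat lymphocytes incubated 6 days at 37 °C with 100 μM compound; result expressed as percentage of viable lymphocytes.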

[3] = system: T-cell; assay: Immunosuppressive activity against PHA-stimulated proliferation in rat T-lymphocytes assessed as cell viability at 0.01 to 0.1 uM […] by [3H]thymidine incorporation method relative to control; assay type: functional, cell-based
[4] = system: MGL8; assay: Growth inhibition of human MGL8 cells at 5 uM after 48 hrs; assay type: functional, cell-based
How it was run: (§1)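 MGL-8 lymphoblasts seeded at 22 × 10⁴ cells/mL in stationary suspension in RPMI 1640 with 10% fetal calf serum, penicillin and streptomycin; 48 h at 37 °C; cells counted by Coulter counter; growth expressed as % of untreated control; significance tested (p < 0.01).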

[5] = Growth inhibition of human MGL8 cells at 50 uM after 48 hrs relative to control; assay type: functional; conditions: MGL8, 48 h, read-out: GI; how it was run: as §1
[6] = Growth inhibition of human MGL8 cells at 500 uM after 48 hrs relative to control; assay type: functional; conditions: MGL8, 48 h, read-out: GI; how it was run: as §1
[7] = system: Human alphaherpesvirus 2; assay: Antiviral activity against HSV2 infected in BHK cells assessed as reduction of viral plaque at 4 uM after 24 hrs; assay type: functional
How it was run: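 BHK confluent monolayers in 24-well trays; supernatant removed and 50 μL virus dilution added per well; 2 h at 37 °C, 5% CO2, 100% humidity with intermittent agitation. Eagle's medium containing tryptose phosphate broth and calf serum then added; viral plaques counted after 24 h.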

[8] = system: Staphylococcus aureus; assay: Antibacterial activity against Staphylococcus aureus at 1 mg/ml; assay type: functional, organism-based
How it was run: (§2)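 Organisms grown on agar plates at 37 °C. Compound dissolved at 1 mg/mL in methanol, applied to a 2-cm disk, and the disk placed on agar streaked with the organism.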

[9] = system: Bacillus subtilis; assay: Antibacterial activity against Bacillus subtilis at 1 mg/ml; assay type: functional, organism-based; how it was run: as §2
[10] = system: Micrococcus luteus; assay: Antibacterial activity against Sarcina lutea at 1 mg/ml; assay type: functional, organism-based; how it was run: as §2
[11] = system: Proteus vulgaris; assay: Antibacterial activity against Proteus vulgaris at 1 mg/ml; assay type: functional, organism-based; how it was run: as §2
[12] = system: Salmonella enterica subsp. enterica serovar Gallinarum; assay: Antibacterial activity against Salmonella gallinarum at 1 mg/ml; assay type: functional, organism-based; how it was run: as §2
[13] = system: Escherichia coli; assay: Antibacterial activity against Escherichia coli at 1 mg/ml; assay type: functional, organism-based; how it was run: as §2
[14] = system: Pseudomonas aeruginosa; assay: Antibacterial activity against Pseudomonas aeruginosa at 1 mg/ml; assay type: functional, organism-based; how it was run: as §2
[15] = system: Ralstonia solanacearum; assay: Antibacterial activity against Pseudomonas solanacearum at 1 mg/ml; assay type: functional, organism-based
How it was run: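 Agar disk diffusion: test compound at 1 mg/mL in methanol, applied to a 2-cm disk laid on agar plates streaked with the organism.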

[16] = system: Serratia marcescens; assay: Antibacterial activity against Serratia marcescens at 1 mg/ml; assay type: functional, organism-based; how it was run: as §2
[17] = system: Saccharomyces pastorianus; assay: Antifungal activity against Saccharomyces pastorianus at 1 mg/ml; assay type: functional, organism-based; how it was run: as §2
[18] = system: Neurospora crassa; assay: Antifungal activity against Neurospora crassa at 1 mg/ml; assay type: functional, organism-based; how it was run: as §2
[19] = system: Candida albicans; assay: Antifungal activity against Candida albicans at 1 mg/ml; assay type: functional, organism-based; how it was run: as §2

Row | SMILES | thymidine incorporation of control at 1 µM [1] [%] | viability at 100 µM [2] [%] | Activity [3] | growth inhibition (GI) [4] | inhibition of growth at 50 µM [5] [%] | inhibition of growth at 500 µM [6] [%] | Activity [7] | Activity [8] | Activity [9] | Activity [10] | Activity [11] | Activity [12] | Activity [13] | Activity [14] | Activity [15] | Activity [16] | Activity [17] | Activity [18] | Activity [19]
1 | O=c1ccn([C@@H]2OC[C@@](O)(CO)[C@H]2O)c(=O)[nH]1 | 16 | 90 | inactive | inactive | 100 | 72 | inactive | inactive | inactive | inactive | inactive | inactive | inactive | inactive | inactive | inactive | inactive | inactive | inactive
2 | Nc1ncnc2c1ncn2[C@@H]1O[C@H](CO)[C@@H](O)[C@@H]1O [VIDARABINE] | 71 | 94 | – | – | – | – | – | – | – | – | – | – | – | – | – | – | – | – | –
3 | CC(=O)O[C@H]1[C@H](n2cc(I)c(=O)[nH]c2=O)OC[C@@]12COC(=O)O2 | – | – | – | – | – | – | – | inactive | inactive | inactive | inactive | inactive | inactive | inactive | inactive | inactive | inactive | inactive | inactive
4 | CC(=O)O[C@H]1[C@H](n2cc(Br)c(=O)[nH]c2=O)OC[C@@]12COC(=O)O2 | – | – | – | – | – | – | – | inactive | inactive | inactive | inactive | inactive | inactive | inactive | inactive | inactive | inactive | inactive | inactive
5 | O=c1[nH]c(=O)n([C@@H]2OC[C@@](O)(CO)[C@H]2O)cc1Br | – | – | – | inactive | 52 | 13 | inactive | – | – | – | – | – | – | – | – | – | – | – | –
6 | Nc1ccn([C@@H]2O[C@H](CO)[C@@H](O)[C@@H]2O)c(=O)n1 [CYTARABINE] | 18 | 76 | inactive | – | – | – | – | – | – | – | – | – | – | – | – | – | – | – | –
7 | Nc1ncnc2c1ncn2[C@@H]1OC[C@@](O)(CO)[C@H]1O | 14 | 85 | – | – | – | – | 42% | – | – | – | – | – | – | – | – | – | – | – | –
8 | O=c1[nH]c(=O)n([C@@H]2OC[C@@](O)(CO)[C@H]2O)cc1I | – | – | – | inactive | 24 | 6 | inactive | – | – | – | – | – | – | – | – | – | – | – | –
9 | NC(=O)c1ncn([C@@H]2O[C@H](CO)[C@@H](O)[C@H]2O)n1 [RIBAVIRIN] | 127 | – | – | – | – | – | – | – | – | – | – | – | – | – | – | – | – | – | –
10 | O=c1[nH]c(=O)n([C@@H]2O[C@H](CO)[C@@H](O)[C@H]2O)cc1I | – | – | – | inactive | 32 | 9 | – | – | – | – | – | – | – | – | – | – | – | – | –
11 | Nc1ncnc2c1ncn2[C@@H]1OC[C@](O)(CO)[C@H]1O | 159 | 91 | inactive | – | – | – | – | – | – | – | – | – | – | – | – | – | – | – | –
12 | Cc1cn([C@@H]2OC[C@@](O)(CO)[C@H]2O)c(=O)[nH]c1=O | 56 | 89 | inactive | inactive | 95 | 83 | inactive | inactive | inactive | inactive | inactive | inactive | inactive | inactive | inactive | inactive | inactive | inactive | inactive
13 | O=c1[nH]c(=O)n([C@@H]2O[C@H](CO)[C@@H](O)[C@H]2O)cc1Br | – | – | – | inactive | 40 | 11 | – | – | – | – | – | – | – | – | – | – | – | – | –
